Laboratory results taken from ChEMBL document CHEMBL2040795, “Synthesis, biological evaluation, and structure-activity relationships of 2-[2-(benzoylamino)benzoylamino]benzoic acid analogues as inhibitors of adenovirus replication” (J Med Chem, 2012).

Columns and labels:
[1] = Cytotoxicity against human A549 cells assessed as viability at 60 uM after 24 hrs by XTT assay; format: cell-based; details: read-out: Activity
In short: (§1)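 About 15000 A549 cells per well were seeded the day before. Compound was added in DMEM with 0.75 g/L NaHCO3 and 20 mM HEPES, then incubated 24 h at 37 °C, 5% CO2. XTT was added 4 h before reading formazan absorbance at 450 nm. Values are percentage viable cells, with DMSO baseline toxicity subtracted (0.15% DMSO at 30 μM, 0.30% at 60 μM).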

[2] = Cytotoxicity against human A549 cells assessed as viability at 30 uM after 24 hrs by XTT assay; format: cell-based; details: read-out: Activity; in short: as §1
Human adenovirus 5 [3] = test: Antiviral activity against Adenovirus type 5 F2853-5b infected in human A549 cells assessed as inhibition of viral replication at 15 uM after 24 hrs by RT-PCR analysis; format: functional; details: Human mastadenovirus C, A549, 24 h
In short: (§2)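 Ad5-infected A549 cells incubated with compound for 24 h. DNA was then extracted and newly synthesized viral DNA quantified by real-time PCR of the hexon gene, normalized to cellular RNaseP gene. […] EC50 determined for selected compounds.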

Human adenovirus 5 [4] = test: Antiviral activity against Adenovirus type 5 F2853-5b infected in human A549 cells assessed as inhibition of viral replication at 5 uM after 24 hrs by RT-PCR analysis; format: functional; details: Human mastadenovirus C, A549, 24 h; in short: as §2
[5] = Aqueous solubility of the compound in water; format: physicochemical; details: buffer
[6] = Chemical solubility of the compound in DMSO; format: physicochemical
Human adenovirus 5 [7] = test: Antiviral activity against Adenovirus type 5 F2853-5b infected in human A549 cells assessed as inhibition of viral replication after 24 hrs by RT-PCR analysis; format: functional, organism-based; details: Human mastadenovirus C, A549, 24 h; in short: as §2

SMILES | inhibition at 15 µM (Human adenovirus 5 [3]) [%] | inhibition at 5 µM (Human adenovirus 5 [4]) [%] | other results
O=C(Nc1ccccc1C(=O)Nc1ccccc1C(=O)O)c1ccccc1 | 91 | 89 | viability at 24 h, 60 µM [1]: 83%; viability at 24 h, 30 µM [2]: 82%
COc1ccc(C(=O)Nc2ccccc2C(=O)Nc2ccccc2C(=O)O)cc1 | 67 | 0 | 
Cc1ccccc1C(=O)Nc1cccc(C(=O)Nc2ccccc2C(=O)O)c1 | 7 | 5 | 
CCOC(=O)c1cccc(NC(=O)c2ccccc2NC(=O)c2ccccc2)c1 | 0 |  | 
O=C(O)c1cccc(NC(=O)c2ccccc2NC(=O)c2ccccc2)c1 | 8 |  | 
CCOC(=O)c1ccc(NC(=O)c2ccccc2NC(=O)c2ccccc2)cc1 | 8 |  | 
O=C(O)c1ccc(NC(=O)c2ccccc2NC(=O)c2ccccc2)cc1 | 8 |  | 
CCOC(=O)c1ccccc1NC(=O)c1cccc(NC(=O)c2ccccc2)c1 | 25 |  | 
O=C(Nc1cccc(C(=O)Nc2ccccc2C(=O)O)c1)c1ccccc1 | 39 |  | 
CCOC(=O)c1ccccc1NC(=O)c1ccc(NC(=O)c2ccccc2)cc1 | 15 |  | 
O=C(Nc1ccc(C(=O)Nc2ccccc2C(=O)O)cc1)c1ccccc1 | 47 |  | 
CCOC(=O)c1ccccc1NC(=O)c1ccccc1NC(=O)c1ccccc1 |  |  | solubility [5]: Insoluble; solubility [6]: Insoluble
O=C(Nc1ccccc1C(=O)Nc1ccccc1)c1ccccc1 | 18 |  | 
Cc1ccc(NC(=O)c2ccccc2NC(=O)c2ccccc2C(=O)O)cc1 | 0 | 0 | 
Cc1ccccc1C(=O)Nc1ccccc1C(=O)Nc1ccc(C(=O)O)cc1 | 20 | 0 | 
Cc1ccc(C(=O)Nc2ccccc2C(=O)Nc2ccccc2C(=O)O)cc1 | 85 | 0 | 
NC(=O)c1ccccc1NC(=O)c1cccc(NC(=O)c2ccccc2)c1 | 19 | 0 | 
Cc1ccc(C(=O)Nc2ccccc2C(=O)Nc2ccccc2C)cc1 | 12 | 0 | 
CC(=O)Nc1ccccc1C(=O)Nc1ccccc1C(=O)O | 24 | 4 | 
CS(=O)(=O)Nc1ccccc1C(=O)Nc1ccccc1C(=O)O | 23 | 0 | 
Cc1ccc(S(=O)(=O)Nc2ccccc2C(=O)Nc2ccccc2C(=O)O)cc1 | 8 | 2 | 

SMILES | inhibition at 15 µM (Human adenovirus 5 [3]) [%] | inhibition at 5 µM (Human adenovirus 5 [4]) [%] | other results
CC(C)(C)C(=O)Nc1ccccc1C(=O)Nc1ccccc1C(=O)O | 52 | 45 | 
O=C(O)c1ccccc1NC(=O)c1ccccc1NC(=O)C1CCCCC1 | 55 | 20 | 
O=C(O)CCC(=O)Nc1ccccc1C(=O)Nc1ccccc1C(=O)O | 0 | 0 | 
O=C(Nc1ccccc1C(=O)Nc1ccccc1C(=O)O)c1ccccc1F | 98 | 96 | viability at 24 h, 60 µM [1]: 83%; viability at 24 h, 30 µM [2]: 85%; EC50 (Human adenovirus 5 [7]): 2.3 µM
O=C(Nc1ccccc1C(=O)Nc1ccccc1C(=O)O)c1cccc(F)c1 |  | 41 | 
O=C(Nc1ccccc1C(=O)Nc1ccccc1C(=O)O)c1ccc(F)cc1 | 95 | 76 | 
O=C(Cc1ccccc1)Nc1ccccc1C(=O)Nc1ccccc1C(=O)O | 21 | 32 | 
O=C(O)Cc1ccccc1NC(=O)c1ccccc1NC(=O)c1ccccc1 | 0 | 0 | 
O=C(Cc1ccccc1NC(=O)c1ccccc1)Nc1ccccc1C(=O)O | 0 | 0 | 
O=C(Nc1ccccc1C(=O)Nc1cc(Cl)ccc1C(=O)O)c1ccccc1F | 61 | 0 | 
O=C(Nc1ccccc1C(=O)Nc1ccc(Cl)cc1C(=O)O)c1ccccc1F | 0 | 0 | 
COc1ccc(C(=O)O)c(NC(=O)c2ccccc2NC(=O)c2ccccc2F)c1 | 0 | 0 | 
COc1ccc(NC(=O)c2ccccc2NC(=O)c2ccccc2F)c(C(=O)O)c1 | 78 | 28 | 
O=C(Nc1ccccc1C(=O)Nc1cc(F)c(F)cc1C(=O)O)c1ccccc1F | 0 | 0 | 
O=C(Nc1cc(Cl)ccc1C(=O)Nc1ccccc1C(=O)O)c1ccccc1F | 78 | 57 | 
O=C(Nc1ccc(Cl)cc1C(=O)Nc1ccccc1C(=O)O)c1ccccc1F | 91 | 89 | viability at 24 h, 60 µM [1]: 88%; viability at 24 h, 30 µM [2]: 91%; EC50 (Human adenovirus 5 [7]): 0.57 µM
COc1ccc(C(=O)Nc2ccccc2C(=O)O)c(NC(=O)c2ccccc2F)c1 | 89 | 92 | viability at 24 h, 60 µM [1]: 94%; viability at 24 h, 30 µM [2]: 92%; EC50 (Human adenovirus 5 [7]): 2.3 µM
COc1ccc(NC(=O)c2ccccc2F)c(C(=O)Nc2ccccc2C(=O)O)c1 | 97 | 91 | viability at 24 h, 60 µM [1]: 84%; viability at 24 h, 30 µM [2]: 84%; EC50 (Human adenovirus 5 [7]): 1.4 µM
O=C(Nc1cc(F)c(F)cc1C(=O)Nc1ccccc1C(=O)O)c1ccccc1F | 93 | 94 | viability at 24 h, 60 µM [1]: 96%; viability at 24 h, 30 µM [2]: 96%; EC50 (Human adenovirus 5 [7]): 0.58 µM
Nc1ccn(C[C@@H](CO)OCP(=O)(O)O)c(=O)n1 [CIDOFOVIR] |  |  | viability at 24 h, 60 µM [1]: 98%; viability at 24 h, 30 µM [2]: 100%
